# Experimental data taken from the array DNA melting data of Ke et al. (doi:10.1101/2024.01.08.574731).
# How the values were obtained:
# [1] = melting temperature; fluorescence melt of hairpins on a sequencing array, two-state fit, raised by 9.35 °C to match UV melts; conditions: sodium 0.088 M
# In short: (§1)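 In 50 mM Na-HEPES pH 8.0 containing 25 mM NaCl, hairpins from the library on a sequenced MiSeq flow cell were imaged for Cy3 fluorescence at 2.5 °C steps up to 60 °C, with Cy3 and quencher oligos annealed. After normalisation to pre-quench Cy3 and to control constructs, two-state fits with bootstrapping gave melting temperature and folding enthalpy. Four replicates were combined by inverse-variance weighting, and fitted temperatures were shifted up by 9.35 °C to match UV melts.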
# [2] = folding enthalpy; higher = less favourable; fluorescence melt of hairpins on a sequencing array, two-state fit; conditions: sodium 0.088 M
# In short: as §1
Sequence,Tm [1] [°C],folding enthalpy [2] [kcal/mol]
CGTACGGAAACGTAACG ((((((....))).))),45.3,-28.7
GTCGACGAAAGTCTTGAC ((((((....)))..))),36.2,-15.4
GGCCCTGCGAAAGCAGCC (((..(((....)))))),36.9,-8.71
GTCTTCGAAAGAATTGAC ((((((....)))..))),26.2,-10.7
GCCACGCGAAAGCGTCGC ((.((((....)))).)),60.2,-16.1
GATCTCGATGAGATC ((((((...)))))),53,-37.2
GATCAGTGAGCTGATC ((((((....)))))),56.2,-36.1
GTGGTCGAAAGACACCAC ((((((....)))..))),42.4,-15.6
GTACCGCGAAAGCGATAC (((.(((....))).))),48.5,-23.6
GATCCTATTCAGGATC ((((((....)))))),52.6,-44
TTACGGAAACGTAA (((((....))))),42.1,-14.8
GGAGACGAAAGTCAATCC ((((((....)))..))),31,-15.1
GTATGCGAAAGCATATAC ((((((....)))..))),42.2,-11
GCAGTTGGAAACAACTGC (((((((....))))))),62.5,-63.5
GTGCATACGAAAGTACAC (((..(((....)))))),29.3,-8.91
GCTCAGCGAAAGCGCAGC (((..((....))..))),45.7,-14.8
GAGATTGAAAAATCTC ((((((....)))))),47.9,-33.8
GATACAGCGAAAGCTATC (((..(((....)))))),26.2,-10.4
GCCTACGAAAGTACGGC ((((((....))).))),51.5,-28.8
GATCAAGATTTTGATC ((((((....)))))),44.5,-28.5
GATCTCCGTGAGATC ((((((...)))))),56.3,-36.2
GAATACCGAAAGGTGTTC (((.(((....))).))),51.2,-40.3
GATGCCGGAAACGGTGTC ((..(((....)))..)),47.8,-24.3

Sequence,Tm [1] [°C],folding enthalpy [2] [kcal/mol]
GATCATTGGGATGATC ((((((....)))))),49.5,-38.8
GATCTATCTTAGATC ((((((...)))))),41.4,-24.6
GTACTCGAAAGAGGTAC ((((((....))).))),42.7,-21.1
GCAGGGGGAAACCCCTAC (.(((((....))))).),35.4,-14.2
GCCCAGGGAAACCTGAGC ((.((((....)))).)),45.5,-19.2
GATCCTGGAAACAGGGTC ((.((((....)))).)),50.8,-32.9
GAAGTAGGAAACTACTCC (.(((((....))))).),32.5,-11.4
GACTAGGGAAACTTAGTC (((((.(....).))))),37.9,-30.1
GATCATGCGAAAGCAATC (((..(((....)))))),22.5,-9.85
GAAGGAGAAATCCTTC ((((((....)))))),46.3,-26.8
GCGATTGAAAAATCGC ((((((....)))))),64.8,-40.7
GGGTGACGAAAGTCCCC (((.(((....)))))),58.4,-34.9
GATCTCCATTGAGATC ((((((....)))))),52.3,-33.7
GCCTAGGGAAACCCAGGC ((((.((....)).)))),50.6,-31.6
GATCCTATATAGGATC ((((((....)))))),52.3,-46.7
GATAAGCGAAAGCTAATC (((.(((....))).))),41.5,-16.8
GAGCACGAAAGTGCCTC ((((((....))).))),51.2,-10.4
GCCACCGAAAGGTCTGGC ((((((....)))..))),47.4,-19.4
GATCTCCCAGGAGATC ((((((....)))))),56.8,-36.4
GAGGAAGGAAACCTCCTC (((((.(....).))))),36.6,-25.9
GTCGATGAAAATCGAC ((((((....)))))),61.3,-39.4
GTAGTAGGAAACTACTAC (((((((....))))))),53.3,-41.9
GCTGTGCGAAAGCACTGC ((.((((....)))).)),68.1,-24.1

Sequence,Tm [1] [°C],folding enthalpy [2] [kcal/mol]
GATCGGCCCCCCGATC ((((((....)))))),56.1,-37.1
GTCTGTCGAAAGACGGAC (((.(((....))).))),63.2,-36.6
GGCCGGTCGAAAGACGCC (((..(((....)))))),48.4,-21.9
GCCTAAGGAAACTTGGGC (((.(((....))).))),48.9,-37
GTGTTTCGAAAGAATCAC (((.(((....))).))),45,-39.3
GGTCCGGGAAACTGGGCC ((.((.(....).)).)),51.7,-35.4
GAGTGCGAAAGCAATCTC ((((((....)))..))),53.7,-21.4
GCTCGAGGAAACTCGGGC ((.((((....)))).)),59.9,-38.9
GCTGATCGAAAGATGAGC (((.(((....))).))),48,-32.2
GAATAGCGAAAGCTTTC (((.(((....)))))),33.7,-11.6
GATCAATCTTTTGATC ((((((....)))))),46.5,-34.1
GGCAAACGAAAGTTGCC (((.(((....)))))),59.6,-33.3
GCCGCCGAAAGGCAAGGC ((((((....)))..))),65.5,-24.6
GGTCAGGGAAACCTGACC (((((((....))))))),67.2,-36.6
GCAGTCGAAAGACTGTGC ((((((....)))..))),55.3,-18.3
GCTTAGCGAAAGCCCAGC (((..((....))..))),33.4,-11.5
GATCCTCCTAGGATC ((((((...)))))),54,-39.2
CGTAATCGGAAACGAACG (((..(((....)))))),20.9,-7.75
GCTCTCGGAAACGAAAGC (((.(((....))).))),39.4,-28.5
GGTATGTCGAAAGACACC (((..(((....)))))),34.8,-12.1
GCGTTCAAACGC ((((....)))),53.1,-24.5
GATCTTTTAGAAGATC ((((((....)))))),44.4,-41.8
GCCCACGAAAGTGAGGC ((((((....))).))),64,-31.1
